Active and inactive are the calls of the source. No cut-off for these calls is given here. Square brackets hold non-standard residues; d marks the D form. Peptide text beside a SMILES is read from it. * marks the point of attachment. Sta = CC(C)C[C@H](N)[C@@H](O)CC(=O)O; Isovaleryl = CC(C)CC(=O)*; NHIsopentyl = CC(C)CCN*
Experiments:
Pepsin A (Sus scrofa) [1] = target: Pepsin A (Sus scrofa) (UniProt P00791); test: The compound was tested for time dependent inhibition against carboxyl protease (pepsin); Yes
Pepsin A = Pepsin A (Sus scrofa, UniProt P00791); test: The compound was tested for inhibition of carboxyl protease (pepsin) inhibition
Outline: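 Porcine pepsin was assayed spectrophotometrically with the heptapeptide substrate Phe-Gly-His-Phe(NO2)-Phe-Ala-Phe-OMe (Km 4.0×10^-5 M). Fractional velocity (Vi/V0) was plotted against inhibitor concentration to obtain IC50. IC50 was converted to Ki with Cha's equation, Ki = (IC50 − Et/2)(1 + S/Km)^-1, using total enzyme and substrate concentrations. Time-dependent inhibitors were preincubated with enzyme for 10 min, and steady-state velocities were used.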

Pepsin A (Sus scrofa) [2] = target: Pepsin A (Sus scrofa) (UniProt P00791); test: The compound was tested for time dependent inhibition against carboxyl protease (pepsin); No inhibition

Sequence of Pepsin A (Sus scrofa) (P00791 60-385 limits assumed): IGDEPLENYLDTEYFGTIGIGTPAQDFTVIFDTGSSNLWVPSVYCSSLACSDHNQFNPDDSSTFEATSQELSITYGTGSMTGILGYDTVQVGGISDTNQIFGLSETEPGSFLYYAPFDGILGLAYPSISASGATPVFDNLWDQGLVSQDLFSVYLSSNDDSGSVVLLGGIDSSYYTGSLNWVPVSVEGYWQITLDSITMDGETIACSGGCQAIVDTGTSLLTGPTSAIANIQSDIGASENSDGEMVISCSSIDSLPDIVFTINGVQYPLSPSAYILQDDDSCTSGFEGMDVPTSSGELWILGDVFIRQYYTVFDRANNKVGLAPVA
Sequence of Pepsin A (P00791 whole entry): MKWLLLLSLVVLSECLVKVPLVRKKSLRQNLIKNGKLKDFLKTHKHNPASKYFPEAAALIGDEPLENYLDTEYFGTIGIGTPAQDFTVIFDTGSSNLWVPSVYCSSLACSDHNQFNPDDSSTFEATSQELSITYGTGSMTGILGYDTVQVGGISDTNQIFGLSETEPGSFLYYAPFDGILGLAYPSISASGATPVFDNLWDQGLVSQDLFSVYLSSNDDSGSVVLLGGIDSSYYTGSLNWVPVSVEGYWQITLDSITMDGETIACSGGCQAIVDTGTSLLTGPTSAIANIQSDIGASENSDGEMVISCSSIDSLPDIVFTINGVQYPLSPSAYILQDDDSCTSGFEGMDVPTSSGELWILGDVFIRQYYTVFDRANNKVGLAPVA

Compound | TDI (Pepsin A (Sus scrofa) [1]) | Ki (Pepsin A) [nM] | TDI (Pepsin A (Sus scrofa) [2])
CCC(C)C(=O)N[C@H](C(=O)N[C@@H](CC(C)C)[C@@H](O)CC(=O)N[C@@H](C)C(=O)NCCC(C)C)C(C)C (stereo not given in full) | Active | 0.31 | 
CC(C)CCNC(=O)[C@H](C)NC(=O)C[C@H](O)[C@H](CC(C)C)NC(=O)[C@@H](NC(=O)C(C)C)C(C)C | Active | 1.6 | 
CC(C)CCNC(=O)[C@H](C)NC(=O)C[C@H](O)[C@H](CC(C)C)NC(=O)[C@@H](NC(=O)CC(C)C)C(C)C | Active | 2.9 | 
CC(C)CCNC(=O)[C@H](C)NC(=O)C[C@H](O)[C@H](CC(C)C)NC(=O)[C@@H](NC(=O)[C@@H](NC(=O)CC(C)C)C(C)C)C(C)C (Isovaleryl-VV[Sta]A-NHIsopentyl) | Active | ~0.1 | 
CCC(CC)C(=O)N[C@H](C(=O)N[C@@H](CC(C)C)[C@@H](O)CC(=O)N[C@@H](C)C(=O)NCCC(C)C)C(C)C | Active | 0.18 | 

More lines, in order of falling Ki (Pepsin A), values ahead:

TDI (Pepsin A (Sus scrofa) [1]) | Ki (Pepsin A) [nM] | TDI (Pepsin A (Sus scrofa) [2]) | Compound
 | 170 | inactive | CC(C)CCNC(=O)[C@H](C)NC(=O)C[C@H](O)[C@H](CC(C)C)NC(=O)[C@@H](NC(=O)OC(C)(C)C)C(C)C
Active | 11 |  | CC(C)CCNC(=O)[C@H](C)NC(=O)C[C@H](O)[C@H](CC(C)C)NC(=O)[C@@H](NC(=O)[C@H](NC(=O)OC(C)(C)C)C(C)C)C(C)C
 | 8.6 | inactive | CC(C)CCNC(=O)[C@H](C)NC(=O)C[C@H](O)[C@H](CC(C)C)NC(=O)[C@@H](NC(=O)OC(C)C)C(C)C
 | 7.5 | inactive | CC(C)CCNC(=O)[C@H](C)NC(=O)C[C@H](O)[C@H](CC(C)C)NC(=O)[C@@H](NC(=O)CC(C)(C)C)C(C)C
Active | ~6 |  | CC(C)CCNC(=O)[C@H](C)NC(=O)C[C@H](O)[C@H](CC(C)C)NC(=O)[C@@H](NC(=O)[C@@H](NC(=O)OC(C)(C)C)C(C)C)C(C)C

Reference: ChEMBL document CHEMBL1122088, “Synthesis of analogues of the carboxyl protease inhibitor pepstatin. Effect of structure in subsite P3 on inhibition of pepsin” (J Med Chem, 1982)
